Laboratory results as given in the M2OR odorant receptor database.

Experiments:
Conditions in all cases: stereoisomer not certain
UniProt A2ATE5 = molecular target: T1, UniProt A2ATE5
T1 sequence (whole entry): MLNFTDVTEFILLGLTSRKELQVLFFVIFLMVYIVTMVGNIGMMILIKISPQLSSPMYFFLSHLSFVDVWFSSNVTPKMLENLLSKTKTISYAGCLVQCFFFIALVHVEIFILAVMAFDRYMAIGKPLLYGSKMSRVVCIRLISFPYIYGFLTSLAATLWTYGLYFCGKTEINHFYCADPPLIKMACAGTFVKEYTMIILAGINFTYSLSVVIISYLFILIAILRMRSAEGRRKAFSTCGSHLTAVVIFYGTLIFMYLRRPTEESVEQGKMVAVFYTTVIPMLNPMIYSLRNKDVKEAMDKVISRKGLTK
Method in brief: (§1)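 Values were gathered from published papers (main text and supplementary material), with extra details requested from the original authors when needed, and checked for typos and inconsistencies. Each receptor–molecule pair is called responsive (active) if the original authors judged the measured signal statistically different from baseline, and non-responsive (inactive) otherwise. Assay methods varied by source, often transient mammalian cell-line luciferase assays. Recorded details include cell line, G-protein, co-transfected protein and tags.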

UniProt A2AVB0 = molecular target: T2, UniProt A2AVB0
T2 sequence (whole entry): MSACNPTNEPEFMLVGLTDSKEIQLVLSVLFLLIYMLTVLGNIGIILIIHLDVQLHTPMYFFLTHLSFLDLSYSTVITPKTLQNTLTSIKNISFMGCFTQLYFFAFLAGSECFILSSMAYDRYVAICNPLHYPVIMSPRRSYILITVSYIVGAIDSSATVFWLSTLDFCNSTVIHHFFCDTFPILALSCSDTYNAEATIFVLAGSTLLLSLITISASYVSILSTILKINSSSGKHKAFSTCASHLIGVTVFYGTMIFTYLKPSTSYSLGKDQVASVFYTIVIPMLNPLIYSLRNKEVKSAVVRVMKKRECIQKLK
Method in brief: as §1

UniProt A2AVB5 = molecular target: T3, UniProt A2AVB5
T3 sequence (whole entry): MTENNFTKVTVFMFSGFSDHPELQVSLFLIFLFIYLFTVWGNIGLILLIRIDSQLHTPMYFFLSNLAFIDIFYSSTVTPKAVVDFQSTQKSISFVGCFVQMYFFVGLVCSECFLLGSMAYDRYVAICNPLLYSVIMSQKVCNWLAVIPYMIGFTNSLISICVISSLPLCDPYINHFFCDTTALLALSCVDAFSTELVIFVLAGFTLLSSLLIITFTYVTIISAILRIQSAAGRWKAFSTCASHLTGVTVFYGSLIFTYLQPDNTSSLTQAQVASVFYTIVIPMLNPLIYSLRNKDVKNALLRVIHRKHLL
Method in brief: as §1

UniProt B2RVX8 = molecular target: T4, UniProt B2RVX8
T4 sequence (whole entry): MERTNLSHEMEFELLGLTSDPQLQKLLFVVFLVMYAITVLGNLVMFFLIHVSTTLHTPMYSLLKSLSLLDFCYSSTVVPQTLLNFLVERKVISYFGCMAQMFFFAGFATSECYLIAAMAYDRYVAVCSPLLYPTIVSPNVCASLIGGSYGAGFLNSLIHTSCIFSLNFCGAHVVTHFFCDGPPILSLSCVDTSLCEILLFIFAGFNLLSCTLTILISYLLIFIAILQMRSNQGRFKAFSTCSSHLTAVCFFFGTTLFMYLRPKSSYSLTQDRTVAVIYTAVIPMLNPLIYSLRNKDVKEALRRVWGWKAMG
Method in brief: as §1

UniProt E9PVX1 = molecular target: T5, UniProt E9PVX1
T5 sequence (whole entry): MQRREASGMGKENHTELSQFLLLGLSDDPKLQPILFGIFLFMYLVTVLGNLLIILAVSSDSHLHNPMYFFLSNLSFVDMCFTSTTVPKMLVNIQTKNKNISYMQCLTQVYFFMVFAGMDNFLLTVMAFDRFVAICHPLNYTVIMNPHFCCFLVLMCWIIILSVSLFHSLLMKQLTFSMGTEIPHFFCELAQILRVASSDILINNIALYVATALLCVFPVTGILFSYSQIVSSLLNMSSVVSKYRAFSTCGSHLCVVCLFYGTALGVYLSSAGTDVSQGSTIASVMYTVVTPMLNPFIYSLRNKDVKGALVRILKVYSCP
Method in brief: as §1

UniProt E9PX47 = molecular target: T6, UniProt E9PX47
T6 sequence (whole entry): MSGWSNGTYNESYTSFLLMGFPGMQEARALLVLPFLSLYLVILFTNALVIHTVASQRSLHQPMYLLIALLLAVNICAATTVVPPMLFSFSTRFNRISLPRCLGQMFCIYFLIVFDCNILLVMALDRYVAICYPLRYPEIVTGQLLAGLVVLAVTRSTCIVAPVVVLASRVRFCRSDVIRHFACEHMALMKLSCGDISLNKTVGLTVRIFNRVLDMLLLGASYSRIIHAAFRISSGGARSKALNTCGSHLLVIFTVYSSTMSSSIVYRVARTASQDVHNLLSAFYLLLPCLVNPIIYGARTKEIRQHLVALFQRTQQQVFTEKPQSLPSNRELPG
Method in brief: as §1

UniProt E9PZ66 = molecular target: T7, UniProt E9PZ66
T7 sequence (whole entry): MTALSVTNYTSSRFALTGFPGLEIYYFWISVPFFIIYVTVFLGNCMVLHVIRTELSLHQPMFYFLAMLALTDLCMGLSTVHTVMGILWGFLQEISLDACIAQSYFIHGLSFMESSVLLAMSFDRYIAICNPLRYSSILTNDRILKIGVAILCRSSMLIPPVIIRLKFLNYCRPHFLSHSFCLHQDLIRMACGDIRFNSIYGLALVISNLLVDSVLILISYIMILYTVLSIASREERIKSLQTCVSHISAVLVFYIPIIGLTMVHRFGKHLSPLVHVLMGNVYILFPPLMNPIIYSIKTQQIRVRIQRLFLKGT
Method in brief: as §1

UniProt E9Q4X7 = molecular target: T8, UniProt E9Q4X7
T8 sequence (whole entry): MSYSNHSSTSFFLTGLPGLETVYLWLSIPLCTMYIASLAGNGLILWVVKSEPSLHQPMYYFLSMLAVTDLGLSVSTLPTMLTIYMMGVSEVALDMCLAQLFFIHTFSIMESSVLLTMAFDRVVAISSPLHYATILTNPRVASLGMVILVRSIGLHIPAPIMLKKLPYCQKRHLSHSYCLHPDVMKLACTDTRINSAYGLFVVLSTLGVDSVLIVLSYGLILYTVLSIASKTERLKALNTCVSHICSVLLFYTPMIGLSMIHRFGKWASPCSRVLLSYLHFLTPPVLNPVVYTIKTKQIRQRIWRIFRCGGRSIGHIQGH
Method in brief: as §1

UniProt E9Q546 = molecular target: T9, UniProt E9Q546
T9 sequence (whole entry): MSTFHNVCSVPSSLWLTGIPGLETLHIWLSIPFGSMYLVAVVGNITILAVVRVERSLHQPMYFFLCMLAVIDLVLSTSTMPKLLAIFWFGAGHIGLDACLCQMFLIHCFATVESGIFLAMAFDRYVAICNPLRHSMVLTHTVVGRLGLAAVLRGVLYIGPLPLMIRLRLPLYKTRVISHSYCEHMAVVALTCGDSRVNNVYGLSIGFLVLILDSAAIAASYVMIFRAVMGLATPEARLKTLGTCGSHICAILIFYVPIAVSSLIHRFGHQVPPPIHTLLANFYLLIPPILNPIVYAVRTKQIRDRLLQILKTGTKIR
Method in brief: as §1

UniProt E9Q6Z7 = molecular target: T10, UniProt E9Q6Z7
T10 sequence (whole entry): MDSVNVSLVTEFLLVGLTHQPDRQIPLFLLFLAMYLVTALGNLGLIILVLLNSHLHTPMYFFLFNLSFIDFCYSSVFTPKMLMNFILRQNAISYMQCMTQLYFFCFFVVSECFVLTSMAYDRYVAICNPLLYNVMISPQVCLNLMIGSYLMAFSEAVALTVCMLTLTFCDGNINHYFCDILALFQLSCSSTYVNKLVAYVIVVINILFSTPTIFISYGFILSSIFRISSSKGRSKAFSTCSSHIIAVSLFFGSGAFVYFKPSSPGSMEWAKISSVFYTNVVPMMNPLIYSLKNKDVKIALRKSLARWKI
Method in brief: as §1

UniProt K7N609 = molecular target: T11, UniProt K7N609
T11 sequence (whole entry): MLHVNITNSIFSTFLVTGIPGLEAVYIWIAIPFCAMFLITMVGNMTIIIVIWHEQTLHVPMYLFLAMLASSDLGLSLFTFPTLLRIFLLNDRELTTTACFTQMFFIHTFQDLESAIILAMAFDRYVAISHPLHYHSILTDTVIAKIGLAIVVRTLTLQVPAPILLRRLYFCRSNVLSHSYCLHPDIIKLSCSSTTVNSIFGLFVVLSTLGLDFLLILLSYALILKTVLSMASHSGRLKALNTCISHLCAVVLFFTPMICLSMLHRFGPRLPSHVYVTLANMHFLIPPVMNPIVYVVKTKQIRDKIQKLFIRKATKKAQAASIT
Method in brief: as §1

UniProt E9PXN3 = molecular target: T12, UniProt E9PXN3
T12 sequence (whole entry): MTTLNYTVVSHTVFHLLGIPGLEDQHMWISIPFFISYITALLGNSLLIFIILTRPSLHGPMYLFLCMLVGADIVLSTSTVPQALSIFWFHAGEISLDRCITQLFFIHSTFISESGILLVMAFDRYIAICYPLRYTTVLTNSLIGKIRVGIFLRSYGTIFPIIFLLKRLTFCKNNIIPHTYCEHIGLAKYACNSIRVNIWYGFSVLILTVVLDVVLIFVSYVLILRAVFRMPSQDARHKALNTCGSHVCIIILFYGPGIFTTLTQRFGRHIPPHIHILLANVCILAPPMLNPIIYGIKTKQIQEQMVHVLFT
Method in brief: as §1

Measured: odorant receptor agonist call

CCCCCCCCC(=O)O
not listed: UniProt E9PXN3
inactive: all other assays above

c1ccccc1
not listed: UniProt E9PX47 | UniProt E9PXN3
inactive: all other assays above

CC(=O)OCC=C(C)C
not listed: UniProt E9PX47 | UniProt E9PXN3
inactive: all other assays above

CCCCCOC(=O)CCCCC
not listed: UniProt E9PX47 | UniProt E9PXN3
inactive: all other assays above

CCCCC(=O)CC
not listed: UniProt E9PX47 | UniProt E9PXN3
inactive: all other assays above

CCC(=O)O
not listed: UniProt E9PX47 | UniProt E9PXN3
inactive: all other assays above

CCCCCCO
inactive: all assays above

CCCCCCOC(C)=O
not listed: UniProt E9PX47 | UniProt E9PXN3
inactive: all other assays above

CCCCCCCC(C)=O
not listed: UniProt E9PX47 | UniProt E9PXN3
inactive: all other assays above

CCCCCC(=O)CC
not listed: UniProt E9PX47 | UniProt E9PXN3
inactive: all other assays above
